Reference: ChEMBL document CHEMBL1149040, “Two new macrolide sesquiterpene pyridine alkaloids from Maytenus emarginata: emarginatine G and the cytotoxic emarginatine F” (1994)
≈ marks a conversion by molar mass, not a printed value.

What was measured:
Format in all cases: functional
Details in all cases: read-out: ED50 (the source's name)
KB = assay: Cytotoxicity against human KB cells
Outline: (§1)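 In vitro cytotoxicity against a tumor-cell panel. Panel: KB (nasopharyngeal carcinoma), A-549 (human lung carcinoma), HCT-8 (human colon adenocarcinoma), RPMI-7951 (human melanoma), TE-671 (human medulloblastoma) and P-388 (murine leukemia). The procedure follows published protocols.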

A549 = assay: Cytotoxicity against human A549 cells; outline: as §1
HCT-8 = assay: Cytotoxicity against human HCT8 cells; outline: as §1
P388 = assay: Cytotoxicity against mouse P388 cells; outline: as §1
TE-671 = assay: Cytotoxicity against human TE671 cells; outline: as §1
RPMI-7951 = assay: Cytotoxicity against human RPMI7951 cells; outline: as §1

SMILES	EC50 (KB)	EC50 (A549)	EC50 (HCT-8)	EC50 (P388)	EC50 (TE-671)	EC50 (RPMI-7951)
CC(=O)OC[C@]12[C@H](OC(C)=O)[C@@H](O)[C@@H]3[C@@H](OC(C)=O)[C@@]14O[C@@]3(C)COC(=O)c1cccnc1[C@H](C)[C@H](C)C(=O)O[C@@H]([C@H](OC(=O)c1ccc(=O)n(C)c1)[C@@H]2OC(=O)c1ccccc1)[C@@]4(C)O [EMARGINATINE F]	0.51 µg/mL (≈ 0.555 µM)	5.5 µg/mL (≈ 5.99 µM)	1.29 µg/mL (≈ 1.4 µM)	0.69 µg/mL (≈ 0.751 µM)	0.21 µg/mL (≈ 0.229 µM)	< 0.1 µg/mL
C/C=C(\C)C(=O)O[C@H]1[C@@H](OC(=O)c2ccc(=O)n(C)c2)[C@@H]2OC(=O)[C@@H](C)[C@@H](C)c3ncccc3C(=O)OC[C@]3(C)O[C@@]4([C@H](OC(C)=O)[C@H]3[C@@H](OC(C)=O)[C@@H](OC(C)=O)[C@]14COC(C)=O)[C@]2(C)O [EMARGINATINE G]	> 10 µg/mL	> 10 µg/mL	> 10 µg/mL	> 10 µg/mL	> 10 µg/mL	> 10 µg/mL
